Bioassay records (PubChem BioAssay)
In the library only some 1.9% were active in any assay of this set; here they are far more common.
Env fusion inh – blocks HIV Env-driven cell-cell fusion. HeLa-JRFL Env/CEM21 cell fusion, luciferase. inhibition, % at 12.3 µM. actives 1.1% (n = 360,000);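 active = mean replicate inhibition score of at least 50 and every replicate individually at or above 50; inconclusive = only one of the two criteria met; inactive = mean below 50 and not all replicates reaching 50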;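 also: 0% = plate neutral controls and 100% = maraviroc near 300 nM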
SR-BI HDL uptake – inhibitors of mouse SR-BI mediated HDL lipid uptake; Q61009; ldlA[mSR-BI] CHO cells, DiI-HDL uptake fluorescence, 3 h; inhibition, % at 12.5 µM; actives 0.96% (n = 320,000); AID 488896;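 active = mean replicate inhibition of at least 70% and a set share of replicates each scoring 70 or more; inconclusive = meets just one of the two criteria; inactive = fails both criteria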;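 also: 0% = median of neutral control wells and 100% = median of positive control wells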
Glyco luc inh – blocks N-linked glycosylation in D54 reporter cells | D54 ERlucT glycosylation luciferase reporter, 24 h; percent of 100 nM tunicamycin response | reporter increase, % at 12.5 µM | AID 588692 | actives 0.23% (n = 360,000);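 active = mean luciferase reporter signal, scaled so untreated is 0 and the glycosylation-blocking control 100, at or above a set limit in every replicate; inconclusive = mean reaches the limit but not every replicate does; inactive = mean below the limit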;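 also: luciferase carries N-glycosylation sites so blocking glycosylation raises the light; 0% = median of neutral control wells and 100% = median of 100 nM tunicamycin wells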
Rtt109 HAT inh – blocks Candida albicans Rtt109/Vps75 acetyltransferase activity | inhibition, % at 34.9 µM | actives 0.16% (n = 330,000) | purified Rtt109/Vps75, ThioGlo CoA-SH fluorescence, 4 h;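 active = inhibition of at least 50% in every replicate; inconclusive = best replicate reaches 50% inhibition but some replicates fall short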
Target sequence (Q5AAJ8 whole entry, looked up): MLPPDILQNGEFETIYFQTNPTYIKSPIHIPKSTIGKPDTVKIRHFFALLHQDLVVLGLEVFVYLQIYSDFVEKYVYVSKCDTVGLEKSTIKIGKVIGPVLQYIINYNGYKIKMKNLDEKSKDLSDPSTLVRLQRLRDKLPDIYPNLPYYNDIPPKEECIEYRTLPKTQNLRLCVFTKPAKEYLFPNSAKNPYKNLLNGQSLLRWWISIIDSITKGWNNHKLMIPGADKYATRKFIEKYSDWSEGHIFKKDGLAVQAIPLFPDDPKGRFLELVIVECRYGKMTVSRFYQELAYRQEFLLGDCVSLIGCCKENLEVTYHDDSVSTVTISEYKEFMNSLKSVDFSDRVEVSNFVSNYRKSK
PglD inh – inhibitors of Campylobacter jejuni PglD acetyltransferase. purified PglD enzyme, DTNB colorimetric CoA detection. inhibition, % at 12.5 µM. actives 0.098% (n = 360,000). AID 602405; in the data active = inhibition above about 16%, passing the limit was not always enough; inconclusive = no clear call, values can overlap the other calls
SR-BI DiI-HDL act – enhances SR-BI lipid uptake from DiI-HDL | activation, % at 12.5 µM | CHO ldlA[mSR-BI] cells, DiI-HDL uptake fluorescence, 3 h; 100 = double the neutral-control signal | actives 0.096% (n = 320,000) | AID 504775;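 active = mean replicate activation of at least 60% and every replicate at or above 60%; inconclusive = mean or all-replicate condition met, but not both; inactive = mean below 60% and not all replicates reaching 60%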;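 also: 0% = median plate neutral-control signal and 100% = twice that signal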
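Assay system: CHO ldlA[mSR-BI] cells, LDL receptor-null, SR-BI overexpressing; medium: Ham's F12 with 0.5% BSA, HEPES 25 mM, pH 7.4; also added: DiI-HDL 10 µg/mL; timing: 3 h uptake period with compound, 37 °C; signal: DiI fluorescence, bottom read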
Active calls of the source: *; ? = inconclusive; . = no result shown; [ ] = another dose, or the depositor's remark.

SMILES | Env fusion inh | SR-BI HDL uptake | Glyco luc inh | Rtt109 HAT inh | PglD inh | SR-BI DiI-HDL act
CCC12CN(S(=O)(=O)c3ccc(C)cc3)CC(CC)(CN(S(=O)(=O)c3ccc(C)cc3)C1)C2=O | 109* | 6 | -1 | 5 | -14 | -6
C[C@H](CO)N1C[C@H](C)[C@@H](CN(C)S(=O)(=O)c2ccc(F)cc2)Oc2cc(Br)ccc2S1(=O)=O | 44[16.7 µM] | . | . | . | -1 | .
COc1ccc(S(=O)(=O)N[C@@H]2CC[C@H](CC(=O)NCCc3ccncc3)O[C@@H]2CO)cc1 | 4[16.7 µM] | . | . | . | -1 | .
CCCCCCC[C@@H](C/C=C/CCC(=O)N(C)C/C(=C/Cl)C/C(=C\C(=O)N1C[C@H](O)CC1=O)OC)OC | 5 | 26 | 0 | -4 | 5 | -25
CNC(=O)C[C@H]1CC[C@H]2[C@@H](COC[C@H](O)CN2Cc2ccc(Cl)c(Cl)c2)O1 | 7[16.7 µM] | . | . | . | 1 | .
C[C@H]1CCCCO[C@H](CN(C)C(=O)CCC(F)(F)F)[C@@H](C)CN([C@@H](C)CO)C(=O)c2cc(NC(=O)CCC(F)(F)F)ccc2O1 | 12[16.7 µM] | . | . | . | 4 | .
CCC(=O)N(C)C[C@@H]1Oc2cc(C#Cc3ccncc3)ccc2S(=O)(=O)N([C@H](C)CO)C[C@H]1C | 12[16.7 µM] | . | . | . | 3 | .
O=C(Nc1nc(-c2ccccc2)cs1)c1ccc(N2CCOCC2)c([N+](=O)[O-])c1 | . | 79* | -4 | 0 | 5 | -79
Nc1c(-c2ccc(Cl)cc2)cnn1-c1cccc(C(F)(F)F)c1 | . | 77* | -4 | 4 | -3 | -77
COc1ccc(F)cc1C1=CC(=O)C[C@H](c2ccc3c(c2)OCO3)C1 | . | 26 | 30* | -11 | -3 | -26
CCCCN1C(=O)/C(=C/C=C2\Oc3ccccc3N2CC)SC1=S | 0 | 89* | -4 | 8 | -4 | -89
Cc1cc(NC(=O)c2ccccc2)n(-c2nc3ccccc3[nH]2)n1 | -3 | 64 | 4 | -6 | . | -64
O/N=C/c1ccc2cccc(OCc3ccccc3)c2n1 | 22 | 3 | -5 | 0 | -9 | -3
Cc1ccc(S(=O)(=O)Nc2ccc3c(c2)C(=O)N([C@H](C)CO)C[C@H](C)[C@@H](CN(C)C(=O)NC2CCCCC2)OCCCC[C@H](C)O3)cc1 | -152[16.7 µM] | . | . | . | 1 | .
COc1ccc(/C=N/N=C/c2ccc(OC)c(OC)c2)cc1OC | -6 | 55 | 0 | -10 | -6 | -55
CCCc1nc2ccc(NC(=O)NCCC(=O)OCC)cc2c(=O)n1Cc1cccc(Cl)c1 | . | 68 | -6 | -4 | -9 | -68
C=C[C@@H]1c2cc(C)ccc2N(S(=O)(=O)c2ccc(C)cc2)[C@H](c2ccccc2C(F)(F)F)C1(C#N)C#N | 56* | 8 | -8 | -4 | 2 | -8
CCCCN1C(=O)c2ccc(C(=O)Nc3cccc(C)c3C)cc2C1=O | . | 16 | 0 | -9 | -6 | -16
COc1ccc(NC(=O)N(C)C[C@@H]2Oc3ccc(NC(=O)CCCCCC(=O)Nc4ccccc4N)cc3CC(=O)N([C@H](C)CO)C[C@@H]2C)cc1 | -4[16.7 µM] | . | . | . | -2 | .
O=C(Nc1ccc(N2CCOCC2)c(Cl)c1)c1cc2ccccc2o1 | . | 85* | -6 | -1 | -3 | -85
CCc1cccc(CC)c1N1C(=O)c2cc(N3CCOCC3)c([N+](=O)[O-])cc2C1=O | -14 | 75* | -1 | -2 | -2 | -75
Cc1ccnc(NC(=O)C(Cc2ccccc2)NC(=O)c2ccccc2)c1 (centres undefined) | . | 0 | 25* | 1 | -2 | 0
CC(C)NC(=O)N(C)C[C@H]1Oc2ccc(NS(=O)(=O)c3cn(C)cn3)cc2C(=O)N([C@@H](C)CO)C[C@H]1C | 36[16.7 µM] | . | . | . | -1 | .
COc1ccccc1-c1csc(C(NC(C)=O)c2cccc(F)c2)n1 (centres undefined) | -41 | . | 33* | . | 1 | .
Cc1c(NC(=O)c2ccc(S(=O)(=O)N(C)c3ccccc3)cc2)c(=O)n(-c2ccccc2)n1C | 17 | -18 | 0 | 2 | -2 | 18
SMILES | Env fusion inh | SR-BI HDL uptake | Glyco luc inh | Rtt109 HAT inh | PglD inh | SR-BI DiI-HDL act
Cc1cc(O)c2c(c1O)C(=O)[C@]13C(=C2O)C(=O)[C@@H]2[C@@H](O)[C@H]1[C@@H]1[C@H](O)[C@H]3C(=O)C3=C(O)c4c(O)cc(C)c(O)c4C(=O)[C@]312 | . | 95* | -3 | 4 | 13 | -95
CCN(C(=O)c1cn(C)c(=O)c2cc(OC)c(OC)cc12)c1cc(OC)ccc1OC | . | -67 | 0 | -5 | 1 | 67*
CO[C@@H]1CN(C)C(=O)c2ccc(NS(=O)(=O)c3ccccc3F)cc2OC[C@H](C)NC[C@H]1C | -5[16.7 µM] | . | . | . | 0 | .
CC(=O)Nc1ccccc1N(CC(O)Cn1c2ccccc2c2ccccc21)S(=O)(=O)c1ccc(C)cc1 (centres undefined) | 24 | -13 | -7 | -13 | . | 13
Cc1ccc2c(c1)c(/C=C/c1cc[n+](C)cc1)c(C)n2C | 20 | 5 | 3 | -12 | 12 | -5
CN(C)Cc1cn(CC[C@@H]2CC[C@@H](NC(=O)Nc3ccc4c(c3)OCO4)[C@H](CO)O2)nn1 | -9[16.7 µM] | . | . | . | -1 | .
Cc1onc(-c2ccccc2)c1C(=O)Nc1ccc(Br)cc1Cl | 86* | 22 | . | 10 | -3 | -22
O=C(C[C@H]1CC[C@H](NC(=O)Nc2ccc(F)cc2)[C@H](CO)O1)NCc1ccccn1 | 0[16.7 µM] | . | . | . | 2 | .
CC1(C(=O)Nc2ccc(Cl)c(Cl)c2)CCN1Cc1ccccc1OC(F)F (centres undefined) | 14 | . | -4 | . | 1 | .
O=[N+]([O-])c1ccc2nc(-c3ccccc3)n(OCc3ccc(Cl)cc3)c2c1 | -71 | 78* | -1 | -5 | -2 | -78
CCOC(=O)c1c(CSCc2ccccc2)oc2ccc(O)c(CN(C)C)c12 | 58* | -23 | 0 | 32 | 1 | 23
CC(=O)n1cc([C@@H]2C=C(C(N)=O)O[C@H](OCCCCO)C2)c2ccccc21 | -6[16.7 µM] | . | . | . | 7 | .
COc1ccc(Nc2ncnc3c2cnn3-c2ccccc2)cc1OC | -14 | 21 | -1 | 9 | -1 | -21
CCOC(=O)[C@]12CCC=C1N(Cc1cccc3ccccc13)C(=O)[C@H](CC(=O)NCC13CC4CC(CC(C4)C1)C3)C2 | -62 | . | . | . | . | .
CC(C)(C)OC(=O)[C@H](Cc1ccccc1)NC(=O)c1nc[nH]c1C(=O)N[C@@H](Cc1ccccc1)C(=O)OC(C)(C)C | 74* | -31 | -1 | 8 | -8 | 31
CCC1(CC)NC(=O)N(CC(=O)OC(C)C(=O)Nc2cc([N+](=O)[O-])ccc2OC)C1=O (centres undefined) | -222 | 74* | 1 | 3 | -8 | -74
Cc1ccccc1S(=O)(=O)NCC[C@H]1CC[C@@H](NC(=O)C2CCC2)[C@H](CO)O1 | -7[16.7 µM] | . | . | . | 2 | .
O=C(C[C@@H]1C[C@H]2c3cc(NC(=O)Nc4ccc(C(F)(F)F)cc4)ccc3O[C@H]2[C@H](CO)O1)NCc1ccc(Cl)cc1 | 19[16.7 µM] | . | . | . | -4 | .
